ChEMBL document CHEMBL1154667, “Synthesis of 3beta, 7alpha, 11alpha-trihydroxy-pregn-21-benzylidene-5-en-20-one derivatives and their cytotoxic activities” (2009)

Assay: Cytotoxicity against human EC109 cells at 50 ug/ml after 48 hrs by MTT assay
Format: functional
Details: ECa-109, 48 h
How it was run: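 EC109 cells grown in RPMI-1640 with 10% fetal calf serum, penicillin and streptomycin at 37 °C in 5% CO2. Seeded at 7000 cells/well; compound diluted in medium added next day for 48 h. MTT (0.5 mg/mL in PBS) then added for a further 4 h, formazan dissolved in DMSO, absorbance read at 570 nm.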

Compared with `C[C@]12C[C@@H](O)[C@H]3[C@@H]([C@H](O)C=C4C[C@@H](O)CC[C@@]43C)[C@@H]1CC[C@@H]2C(=O)/C=C/c1ccc(F)cc1`, `C[C@]12C[C@@H](O)[C@H]3[C@@H]([C@H](O)C=C4C[C@@H](O)CC[C@@]43C)[C@@H]1CC[C@@H]2C(=O)/C=C/c1ccc(Cl)cc1` is higher in inhibition at 50 µg/mL: 76.8% for the first, 80.2% for the second.

Compared with `COc1ccc(/C=C/C(=O)[C@H]2CC[C@H]3[C@H]4[C@H]([C@H](O)C[C@]23C)[C@@]2(C)CC[C@H](O)CC2=C[C@H]4O)cc1`, `C[C@]12C[C@@H](O)[C@H]3[C@@H]([C@H](O)C=C4C[C@@H](O)CC[C@@]43C)[C@@H]1CC[C@@H]2C(=O)/C=C/c1ccc(N)cc1` is lower in inhibition at 50 µg/mL: 55.3% for the first, 50.2% for the second.

Compared with `C[C@]12C[C@@H](O)[C@H]3[C@@H]([C@H](O)C=C4C[C@@H](O)CC[C@@]43C)[C@@H]1CC[C@@H]2C(=O)/C=C/c1cccc([N+](=O)[O-])c1`, `C[C@]12C[C@@H](O)[C@H]3[C@@H]([C@H](O)C=C4C[C@@H](O)CC[C@@]43C)[C@@H]1CC[C@@H]2C(=O)/C=C/c1cccc(Cl)c1` is higher in inhibition at 50 µg/mL: 72.4% for the first, 76.4% for the second.

Compared with `COc1ccccc1/C=C/C(=O)[C@H]1CC[C@H]2[C@H]3[C@H]([C@H](O)C[C@]12C)[C@@]1(C)CC[C@H](O)CC1=C[C@H]3O`, `C[C@]12C[C@@H](O)[C@H]3[C@@H]([C@H](O)C=C4C[C@@H](O)CC[C@@]43C)[C@@H]1CC[C@@H]2C(=O)/C=C/c1ccccc1` is higher in inhibition at 50 µg/mL: 47.4% for the first, 59.8% for the second.

First: COc1cc(OC)c(/C=C/C(=O)[C@H]2CC[C@H]3[C@H]4[C@H]([C@H](O)C[C@]23C)[C@@]2(C)CC[C@H](O)CC2=C[C@H]4O)c(OC)c1
Second: CN(C)c1ccc(/C=C/C(=O)[C@H]2CC[C@H]3[C@H]4[C@H]([C@H](O)C[C@]23C)[C@@]2(C)CC[C@H](O)CC2=C[C@H]4O)cc1
The inhibition at 50 µg/mL of the first is lower: 35.3% for the first, 39% for the second.

First: CC(=O)[C@H]1CC[C@H]2[C@H]3[C@H]([C@H](O)C[C@]12C)[C@@]1(C)CC[C@H](O)CC1=C[C@H]3O
Second: C[C@]12C[C@@H](O)[C@H]3[C@@H]([C@H](O)C=C4C[C@@H](O)CC[C@@]43C)[C@@H]1CC[C@@H]2C(=O)/C=C/c1ccc(O)cc1
The inhibition at 50 µg/mL of the first is lower: 21.7% for the first, 45.7% for the second.

Going from `C=C1C(=O)[C@]23[C@H](O)[C@H]1CC[C@H]2[C@@]12CO[C@]3(O)[C@@H](O)[C@@H]1C(C)(C)CC[C@@H]2O` [ORIDONIN] to `CC(=O)[C@H]1CC[C@H]2[C@@H]3CC=C4C[C@@H](O)CC[C@]4(C)[C@H]3CC[C@]12C` [PREGNENOLONE], the inhibition at 50 µg/mL falls from 94.7% to 13.6%.
